# Activity calls are given as the source filed them. The rule behind the calls is not given here.
# What was measured:
# Astrocyte [1] = assay: Neuroprotective activity in Sprague-Dawley rat astrocytes assessed as effect on vimentin positive cell density and morphology at 50 uM by fluorescence microscopic method; format: functional, cell-based
# Summary of the method: (§1)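 Midbrain cultures labelled for vimentin, a glial marker. Density and morphology of glial cells scored semi-quantitatively by fluorescence microscopy. Compounds tested at 10 and 50 µM, one at 100 µM; dbcAMP as reference.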
# Mus musculus [2] = assay: (§2) Neuroprotective activity against MPTP-induced C57BL/6 mouse SN DA neuron toxicity model assessed as survival of Th immunopositive cells at 25 mg/kg/day, po bid pretreated for 3 days followed by MPTP challenge and further administration of compound up to day 11 by immunohistochemical analysis (reference value: 61 +/- 5%); format: functional; settings: C57BL/6, po
# Summary of the method: (§3)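 C57BL/6 mice given sub-chronic MPTP treatment. Test agent given per os twice daily (2x25 or 2x50 mg/kg/day) for 11 days. TH+ neurons counted in one hemisphere per mouse. Expressed as % of vehicle-treated mice, mean ± SEM, n=9-12.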
# [3] = Neuroprotective activity in Sprague-Dawley rat DA neuron death PD model assessed as survival of Th immunopositive cells at 10 uM after 10 days by immunofluorescence assay relative to control; format: functional; settings: 240 h, read-out: Survival
# Summary of the method: (§4)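 Midbrain cultures in which DA neurons die spontaneously and selectively through a mechanism involving immature astrocytes and calcium dyshomeostasis. Compounds were present for 10 days in vitro, screened at 50 µM (100 µM for one analog) and retested at 10 µM. dbcAMP 1 mM served as reference. Surviving TH+ neurons were counted and expressed as % of corresponding untreated control cultures.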
# Rattus norvegicus [4] = species on record: Rattus norvegicus; assay: Neuroprotective activity in Sprague-Dawley rat DA neuron death PD model assessed as survival of Th immunopositive cells at 50 uM after 10 days in presence of anti-GDNF antibody by immunofluorescence assay; format: functional
# Rattus norvegicus [5] = species on record: Rattus norvegicus; assay: Neuritogenic activity in Sprague-Dawley rat DA neuron death PD model assessed as development of neurite network in Th immunopositive cells at 10 to 50 uM after 10 days by microscopic analysis relative to control; format: functional, cell-based
# Summary of the method: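 Midbrain cultures treated or not with test compound (10-50 µM) for 10 DIV, then immunostained for TH. Neuritic network of TH+ neurons examined microscopically against control neurons. DbcAMP 1 mM as reference protective molecule.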
# Astrocyte [6] = assay: Neuroprotective activity in Sprague-Dawley rat astrocytes assessed as [methyl-3H]thymidine incorporation at 10 to 50 uM after 8 days by liquid scintillation counting assay relative to control; format: functional
# Summary of the method: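 Glial proliferation in midbrain cultures measured as [methyl-3H]-thymidine incorporation at 8 DIV, with test compound 10-50 µM. DbcAMP 1 mM as positive control. Expressed as % of control.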
# Astrocyte [7] = assay: Neuroprotective activity in Sprague-Dawley rat astrocytes assessed as effect on vimentin positive cell density and morphology at 10 uM by fluorescence microscopic method; format: functional, cell-based; summary of the method: as §1
# Rattus norvegicus [8] = species on record: Rattus norvegicus; assay: Neuroprotective activity in Sprague-Dawley rat DA neuron death PD model assessed as inhibition of calcium mobilization at 50 uM after 10 days in presence of L-type voltage gated calcium channel blocker nifedipine; format: functional
# Rattus norvegicus [9] = species on record: Rattus norvegicus; assay: Neuroprotective activity in Sprague-Dawley rat DA neuron death PD model assessed as survival of Th immunopositive cells treated at 10 to 50 uM in presence of GDNF for 10 days followed by deprivation of GDNF for next 5 days by immunofluorescence assay; format: functional
# Summary of the method: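 Midbrain cultures kept with GDNF (20 ng/ml) for 10 days, then deprived of GDNF from 11 to 15 DIV, with test compound 10-50 µM. TH+ neurons counted and compared with cultures kept on GDNF to 15 DIV. P < 0.05 vs GDNF-treated and vs GDNF-deprived cultures.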
# Mus musculus [10] = assay: Neuroprotective activity against MPTP-induced C57BL/6 mouse DA neuron toxicity model assessed as reduction of striatal DA turnover at 25 mg/kg/day, po bid pretreated for 3 days followed by MPTP challenge and further administration of compound up to day 11 by HPLC method; format: functional; parameters: scale not given: the % may be the effect or the level left
# Rattus norvegicus [11] = species on record: Rattus norvegicus; assay: Neuroprotective activity in Sprague-Dawley rat DA neuron death PD model assessed as inhibition of calcium mobilization at 50 uM after 10 days in presence of RyR channel blocker dantrolene; format: functional
# Mus musculus [12] = assay: Neuroprotective activity against MPTP-induced C57BL/6 mouse DA neuron toxicity model assessed as restoration of striatal DA level at 50 mg/kg/day, po bid pretreated for 3 days followed by MPTP challenge and further administration of compound up to day 11 by HPLC method; format: functional, organism-based
# Rattus norvegicus [13] = species on record: Rattus norvegicus; assay: Neuroprotective activity in Sprague-Dawley rat DA neuron death PD model assessed as increase in [2,5,6-3H]DA uptake at 10 to 50 uM after 10 days by liquid scintillation counting spectrometric analysis; format: functional
# Summary of the method: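 Midbrain cultures in which DA neurons die spontaneously and selectively. Treated with test compound (10-50 µM) or dbcAMP (1 mM, reference) up to 10 DIV. Tritium-labeled DA uptake quantified as a marker of DA cell function and differentiation. Uptake rate per TH+ neuron also derived. *P < 0.05 vs control.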
# [14] = Neuroprotective activity in Sprague-Dawley rat DA neuron death PD model assessed as survival of Th immunopositive cells at 50 uM after 10 days by immunofluorescence assay; format: functional; settings: 240 h, read-out: Survival; summary of the method: as §4
# Mus musculus [15] = assay: Neuroprotective activity against MPTP-induced C57BL/6 mouse DA neuron toxicity model assessed as decrease in striatal DOPAC level at 50 mg/kg/day, po bid pretreated for 3 days followed by MPTP challenge and further administration of compound up to day 11 by HPLC method; format: functional, organism-based
# Mus musculus [16] = assay: Neuroprotective activity against MPTP-induced C57BL/6 mouse DA neuron toxicity model assessed as restoration of striatal DA level at 25 mg/kg/day, po bid pretreated for 3 days followed by MPTP challenge and further administration of compound up to day 11 by HPLC method (reference value: 28 +/- 2%); format: functional
# Mus musculus [17] = assay: Neuroprotective activity against MPTP-induced C57BL/6 mouse DA neuron toxicity model assessed as restoration of striatal HVA level at 50 mg/kg/day, po bid pretreated for 3 days followed by MPTP challenge and further administration of compound up to day 11 by HPLC method; format: functional, organism-based
# Rattus norvegicus [18] = species on record: Rattus norvegicus; assay: Antioxidant activity in Sprague-Dawley rat DA neuron assessed as reduction in ferrous iron-mediated neuron death at 5 uM; format: functional
# Summary of the method: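 Midbrain cultures with DA cell death driven by a Fenton-type reaction, ferrous iron reacting with molecular oxygen in the medium (chronic oxidative stress). Test compound 1-10 µM; desferrioxamine 10 µM as positive control. Readout is DA neuron (TH+) survival. P < 0.05 vs control cultures.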
# Mus musculus [19] = assay: Neuroprotective activity against MPTP-induced C57BL/6 mouse DA neuron toxicity model assessed as restoration of striatal HVA level at 25 mg/kg/day, po bid pretreated for 3 days followed by MPTP challenge and further administration of compound up to day 11 by HPLC method (reference value: 53 +/- 3%); format: functional
# Mus musculus [20] = assay: as §2, with “50” for “25”, “relative to control” for “(reference value: 61 +/- 5%)”; format: functional; settings: C57BL/6, po; summary of the method: as §3
# [21] = target: T1, Amine oxidase [flavin-containing] B (Rattus norvegicus, UniProt P19643); assay: Inhibition of rat mitochondrial MAO-B using DAB as substrate incubated for 30 mins by HPLC analysis
# T1 sequence (P19643 whole entry): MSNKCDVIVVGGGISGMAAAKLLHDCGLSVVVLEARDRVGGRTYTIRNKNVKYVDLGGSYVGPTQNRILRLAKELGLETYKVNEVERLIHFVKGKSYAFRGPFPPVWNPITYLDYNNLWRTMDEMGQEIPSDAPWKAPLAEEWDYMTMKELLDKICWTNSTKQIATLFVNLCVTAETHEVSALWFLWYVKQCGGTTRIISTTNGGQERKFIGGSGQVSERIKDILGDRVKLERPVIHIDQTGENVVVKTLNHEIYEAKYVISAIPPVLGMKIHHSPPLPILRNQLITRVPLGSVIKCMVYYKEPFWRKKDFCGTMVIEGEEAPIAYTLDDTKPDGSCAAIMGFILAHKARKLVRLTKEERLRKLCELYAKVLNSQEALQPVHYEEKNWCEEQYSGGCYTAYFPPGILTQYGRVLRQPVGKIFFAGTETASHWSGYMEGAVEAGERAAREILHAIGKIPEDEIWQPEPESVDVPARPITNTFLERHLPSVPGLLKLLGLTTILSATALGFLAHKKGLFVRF
structure (smiles),measurement,setting,value
Nc1ccc2ncc(-c3ccccc3)nc2c1,Activity,Astrocyte [1],inactive
same,survival at 25 mg/kg/day,Mus musculus [2],78%
same,viability at 10 µM,[3],152%
same,Activity,Rattus norvegicus [4],Active
same,Activity,Rattus norvegicus [5],Active
same,Activity,Astrocyte [6],93.8%
same,Activity,Astrocyte [7],inactive
same,inhibition,Rattus norvegicus [8],Active
same,Activity,Rattus norvegicus [9],Active
same,Activity,Mus musculus [10],36%
same,inhibition,Rattus norvegicus [11],inactive
same,Activity,Mus musculus [12],Active
same,Activity,Rattus norvegicus [13],Active
same,viability at 50 µM,[14],226%
same,Activity,Mus musculus [15],Active
same,Activity,Mus musculus [16],39%
same,Activity,Mus musculus [17],Active
same,Activity,Rattus norvegicus [18],Active
same,Activity,Mus musculus [19],64%
same,survival at 50 mg/kg/day,Mus musculus [20],91%
same,IC50,[21],513 µM
